In ChEMBL document CHEMBL4308845, “Allosteric Activation of Striatal-Enriched Protein Tyrosine Phosphatase (STEP, PTPN5) by a Fragment-like Molecule” (J Med Chem, 2019):
Activity calls are given as the source filed them. No cut-off for these calls is given here.

Assays:
Homo sapiens [1] = organism: Homo sapiens; experiment: Activation of human STEP46 (197 to 565 residues) expressed in Escherichia coli BL21(DE3) at 500 uM using biotin-pFyn peptide substrate after 60 mins by AlphaLISA assay relative to control
Summary of the method: (§1)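 STEP46 (50 nM final) with biotinylated pFyn peptide (20 nM final) and compound in 1% DMSO, 60 min at room temperature in the dark. Detection by anti non-phospho Src/Tyr416 antibody in stop buffer containing 10 μM orthovanadate, plus protein A acceptor and streptavidin donor beads, 15 min each. % CTL computed against enzyme (100%) and no-enzyme (0%) controls.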

Homo sapiens [2] = organism: Homo sapiens; experiment: Activation of human STEP46 (197 to 565 residues) expressed in Escherichia coli BL21(DE3) at 100 uM using biotin-pFyn peptide substrate after 60 mins by AlphaLISA assay relative to control; summary of the method: as §1
Homo sapiens [3] = organism: Homo sapiens; experiment: Activation of human STEP46 (197 to 565 residues) expressed in Escherichia coli BL21(DE3) at 1000 uM preincubated for 10 mins followed by DiFMUP substrate addition and measured at 1 min time interval for 30 mins by fluorescence assay relative to control
Summary of the method: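 STEP46 preincubated 10 min at room temperature with compound; reaction started with DiFMUP. Final: 100 nM STEP46, 1 μM DiFMUP, 50 mM HEPES, 0.02% Brij 35, 1 mM DTT, 5% DMSO. Fluorescence (ex 340/em 460 nm) every 1 min for 30 min at 37 °C; no-enzyme background subtracted. Linear slope expressed relative to enzyme without compound (100%).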

[4] = target: T1, Tyrosine-protein phosphatase non-receptor type 1 (Homo sapiens) (UniProt P18031); experiment: Activation of human PTP1B (1 to 405 residues) at 500 uM preincubated for 10 mins followed by EDT-pY-Y-RKG-amide substrate addition and measured after 1.5 hrs by AlphaLISA assay
T1 sequence (whole entry): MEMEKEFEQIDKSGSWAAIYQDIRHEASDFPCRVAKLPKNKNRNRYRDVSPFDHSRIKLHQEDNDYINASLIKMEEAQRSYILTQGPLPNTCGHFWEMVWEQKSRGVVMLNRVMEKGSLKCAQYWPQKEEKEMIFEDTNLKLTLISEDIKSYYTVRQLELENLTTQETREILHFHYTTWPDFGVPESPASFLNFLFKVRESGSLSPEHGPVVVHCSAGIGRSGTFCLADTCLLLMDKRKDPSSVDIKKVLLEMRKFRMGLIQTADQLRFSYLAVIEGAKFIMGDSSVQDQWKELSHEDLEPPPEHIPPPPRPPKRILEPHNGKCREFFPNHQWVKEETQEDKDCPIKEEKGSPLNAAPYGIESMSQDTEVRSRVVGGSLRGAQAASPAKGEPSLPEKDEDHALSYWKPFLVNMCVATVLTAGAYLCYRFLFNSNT
Summary of the method: (§2)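 In-house PTP1B (1−405) at 500 pM final, preincubated 10 min at 24 °C with compound (up to 500 μM), then EDT-pY-Y-RKG-amide (1.4 μM final) or pFYN (20 μM final) added; 1.5 h at 24 °C, humidified. Stopped with 200 μM orthovanadate. Competition AlphaScreen using biotin-Ahx-EDT-pY-Y-RKG-amide (2.5 nM), anti-pTyr antibody 4G10 (500 pM), beads (5 μg/mL each), 2 h at 24 °C. Read against on-plate substrate standard curve.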

[5] = target: T2, Tyrosine-protein phosphatase non-receptor type 2 (Homo sapiens) (UniProt P17706); experiment: Activation of human TCPTP (2 to 345 residues) at 500 uM using biotin-Ahx-EDT-pY-Y-RKG-amide as substrate measured after 2 hrs by AlphaLISA assay
T2 sequence (whole entry): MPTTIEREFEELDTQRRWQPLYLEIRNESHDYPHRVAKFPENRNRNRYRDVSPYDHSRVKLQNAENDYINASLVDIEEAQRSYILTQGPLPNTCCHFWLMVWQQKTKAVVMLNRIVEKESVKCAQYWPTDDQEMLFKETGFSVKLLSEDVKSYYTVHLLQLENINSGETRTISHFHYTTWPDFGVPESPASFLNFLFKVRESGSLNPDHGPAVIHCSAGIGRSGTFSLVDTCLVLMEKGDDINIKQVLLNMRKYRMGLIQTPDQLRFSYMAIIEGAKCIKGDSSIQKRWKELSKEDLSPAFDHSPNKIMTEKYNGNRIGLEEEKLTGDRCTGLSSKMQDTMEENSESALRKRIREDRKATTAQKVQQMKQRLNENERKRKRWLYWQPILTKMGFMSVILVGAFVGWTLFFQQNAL
Summary of the method: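 In-house TC-PTP (2−345) at 500 pM final, preincubated 10 min at 24 °C with compound (up to 500 μM), then EDT-pY-Y-RKG-amide substrate (1.4 μM final); 1.5 h at 24 °C, stopped with 200 μM orthovanadate. Competition AlphaScreen with biotin-Ahx-EDT-pY-Y-RKG-amide (2.5 nM) and antibody 4G10 (500 pM), 2 h at 24 °C. Quantified from on-plate standard curve.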

[6] = target: T1, Tyrosine-protein phosphatase non-receptor type 1 (Homo sapiens); experiment: Activation of human PTP1B (1 to 405 residues) at 500 uM preincubated for 10 mins followed by pFYN substrate addition and measured after 1.5 hrs by AlphaLISA assay; summary of the method: as §2
[7] = target: T3, Tyrosine-protein phosphatase non-receptor type 5 (Homo sapiens) (UniProt P54829); experiment: Activation of human STEP PTP domain (281 to 563 residues) expressed in Escherichia coli BL21(DE3) assessed as ratio of Kcat to Km at 500 uM using pFyn peptide substrate after 60 mins by RapidFire MS/MS assay (reference value: 400 +/- 20 /M/s)
T3 sequence (whole entry): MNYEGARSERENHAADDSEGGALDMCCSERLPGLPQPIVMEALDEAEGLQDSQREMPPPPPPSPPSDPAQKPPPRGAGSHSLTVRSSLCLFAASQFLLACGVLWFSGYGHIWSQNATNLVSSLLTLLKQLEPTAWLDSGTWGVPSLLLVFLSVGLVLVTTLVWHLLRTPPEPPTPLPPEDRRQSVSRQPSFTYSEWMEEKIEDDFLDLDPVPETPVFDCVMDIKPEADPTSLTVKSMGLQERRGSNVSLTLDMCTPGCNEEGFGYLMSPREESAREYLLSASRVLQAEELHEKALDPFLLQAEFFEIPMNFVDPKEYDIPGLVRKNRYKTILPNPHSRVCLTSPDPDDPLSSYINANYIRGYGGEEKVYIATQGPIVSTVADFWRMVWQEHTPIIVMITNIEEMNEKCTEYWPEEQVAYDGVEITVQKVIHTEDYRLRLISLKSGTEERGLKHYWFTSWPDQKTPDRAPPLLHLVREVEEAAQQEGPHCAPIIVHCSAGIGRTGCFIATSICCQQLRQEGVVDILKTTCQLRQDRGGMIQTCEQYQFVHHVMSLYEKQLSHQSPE

Activity (Homo sapiens [1]): 56%
Activity (Homo sapiens [2]): 33%
Activity (Homo sapiens [3]): 48%
Activity [4]: inactive
Activity [5]: inactive
Activity [6]: inactive
Ratio [7]: 650 M⁻¹ s⁻¹
SMILES: N=C(N)Nc1cc(C2CCNCC2)cc(C(F)(F)F)c1
